Experimental data: ChEMBL document CHEMBL4371044, “Celastrol Promotes Weight Loss in Diet-Induced Obesity by Inhibiting the Protein Tyrosine Phosphatases PTP1B and TCPTP in the Hypothalamus” (J Med Chem, 2018)
The source made the active and inactive calls. The rule behind the calls is not given here.

Assays:
[1] = target: T1, Tyrosine-protein phosphatase non-receptor type 1 (Homo sapiens, UniProt P18031); experiment: Inhibition of human N-terminal His6-tagged PTP1B catalytic domain (1 to 393 residues) expressed in Escherichia coli strain Rosetta2 (DE3) using DiFMUP as substrate preincubated for 10 mins followed by substrate addition and measured after 10 mins by fluorescence assay
T1 sequence (P18031 whole entry): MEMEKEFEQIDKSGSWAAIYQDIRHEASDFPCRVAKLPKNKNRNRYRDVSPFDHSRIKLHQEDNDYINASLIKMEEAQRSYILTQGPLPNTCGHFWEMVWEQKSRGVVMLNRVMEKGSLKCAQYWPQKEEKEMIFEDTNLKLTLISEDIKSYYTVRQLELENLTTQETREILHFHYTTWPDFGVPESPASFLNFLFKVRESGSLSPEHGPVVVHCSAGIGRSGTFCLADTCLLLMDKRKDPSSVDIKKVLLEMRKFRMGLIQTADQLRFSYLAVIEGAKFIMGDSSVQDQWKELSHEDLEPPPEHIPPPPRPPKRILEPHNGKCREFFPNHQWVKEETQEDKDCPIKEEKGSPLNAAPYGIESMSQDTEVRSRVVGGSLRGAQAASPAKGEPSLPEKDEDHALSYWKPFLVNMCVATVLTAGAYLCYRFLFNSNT
Procedure, shortened: (§1)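 Tag-cleaved, SEC-purified enzyme at 1 nM, preincubated 10 min with compound at 15 concentrations from 0–500 μM (5% DMSO final) in 25 mM Bis-Tris propane pH 7.5, 50 mM NaCl, 2 mM EDTA. DiFMUP added at each construct's Km (10, 7, 10, 9 μM for PTP1B1−298, PTP1B1−393, TCPTP1−296, TCPTP1−336). Read ex 358/em 455 nm continuously 10 min at 37 °C; triplicate; log(inhibitor)-response fit.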

[2] = target: T2, Tyrosine-protein phosphatase non-receptor type 2 (Homo sapiens, UniProt P17706); experiment: Inhibition of human N-terminal His6-tagged TCPTP catalytic domain (1 to 336 residues) expressed in Escherichia coli strain Rosetta2 (DE3) using DiFMUP as substrate preincubated for 10 mins followed by substrate addition and measured after 10 mins by fluorescence assay; procedure, shortened: as §1
T2 sequence (P17706 whole entry): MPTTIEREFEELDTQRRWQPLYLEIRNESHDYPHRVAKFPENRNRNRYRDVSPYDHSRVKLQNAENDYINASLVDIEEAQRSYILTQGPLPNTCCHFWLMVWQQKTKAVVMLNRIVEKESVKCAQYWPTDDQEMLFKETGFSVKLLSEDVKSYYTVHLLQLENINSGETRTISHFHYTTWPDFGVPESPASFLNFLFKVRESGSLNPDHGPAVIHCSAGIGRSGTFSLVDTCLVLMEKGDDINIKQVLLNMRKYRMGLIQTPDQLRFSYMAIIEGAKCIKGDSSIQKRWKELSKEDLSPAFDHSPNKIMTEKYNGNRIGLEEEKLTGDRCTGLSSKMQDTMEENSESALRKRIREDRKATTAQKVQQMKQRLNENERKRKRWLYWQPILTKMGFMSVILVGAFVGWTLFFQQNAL

[3] = target: T3, Tyrosine-protein phosphatase non-receptor type 2 (Homo sapiens) (UniProt P17706); experiment: Inhibition of human N-terminal His6-tagged TCPTP catalytic domain (1 to 336 residues) expressed in Escherichia coli strain Rosetta2 (DE3) at 500 uM using DiFMUP as substrate preincubated for 10 mins followed by substrate addition and measured after 10 mins by fluorescence assay
T3 sequence (whole entry): T2 sequence (P17706 whole entry)

[4] = target: T4, Tyrosine-protein phosphatase non-receptor type 1 (Homo sapiens) (UniProt P18031); experiment: Inhibition of human N-terminal His6-tagged PTP1B catalytic domain (1 to 393 residues) expressed in Escherichia coli strain Rosetta2 (DE3) at 500 uM using DiFMUP as substrate preincubated for 10 mins followed by substrate addition and measured after 10 mins by fluorescence assay
T4 sequence (whole entry): T1 sequence (P18031 whole entry)

Row | Structure (SMILES) | IC50 [1] | IC50 [2] | inhibition [3] | inhibition [4]
1 | Nc1ccc(NC(=O)C(=O)O)cc1 | 910 µM | 478 µM | – | –
2 | CC1=C(CO)C(=O)O[C@@H]([C@@H](C)[C@H]2CC[C@H]3[C@@H]4C[C@H]5O[C@]56[C@@H](O)C=CC(=O)[C@]6(C)[C@H]4CC[C@]23C)C1 | – | – | inactive | inactive
3 | Cc1c(O)c(O)cc2c1CC=C1[C@@]2(C)CC[C@@]2(C)[C@@H]3C[C@](C)(C(=O)O)CC[C@]3(C)CC[C@]12C | – | – | Active | Active
